Shown are actives, neighbours in structure and some others; about 1.5% of the full set was active somewhere.
APJ ag: activates the human apelin receptor APJ. P35414. CHO-K1 APJ PathHunter beta-arrestin, luminescence; 0% DMSO wells, 100% apelin. activation, % at 20 µM. 330,000 compounds, 0.11% hits;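 active = activation more than six SD over the plate average, tested at 20 µM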
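Assay system: engineered CHO-K1 APJ arrestin reporter cells; Amount: 1000 CHO-K1 reporter cells seeded per well; Dosing: one dose, 20 µM compound, 1% DMSO; Times: compound stimulation 90 min at 25 °C, detection 60 min; Measured by: luminescent beta-gal fragment complementation, chemiluminescent substrate; Read-out: APJ–arrestin association signal; Controls: DMSO vs Apelin-13 10 nM.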
CCR6 antagonist: CCR6 (human) receptor antagonism. P51684. CHO-K1 CCR6 PathHunter beta-arrestin, luminescence, CCL20-stimulated. inhibition, % at 20 µM. 340,000 compounds, 0.49% hits;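 active = compounds whose inhibition of the agonist-driven luminescence signal at 20 µM reaches about 50%, limit read from the data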;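 note: cells stimulated with CCL20 at 14 nM final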
CXCR6 inh: blocks human CXCR6 beta-arrestin recruitment | CHO-K1 PathHunter CXCR6 beta-arrestin, luminescence | inhibition, % at 20 µM | 360,000 compounds, 0.36% hits | O00574; in the data active = inhibition above about 34%, passing the limit was not always enough;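 note: antagonist mode with CXCL16 agonist at 10 nM final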
Target sequence (O00574 whole entry, looked up): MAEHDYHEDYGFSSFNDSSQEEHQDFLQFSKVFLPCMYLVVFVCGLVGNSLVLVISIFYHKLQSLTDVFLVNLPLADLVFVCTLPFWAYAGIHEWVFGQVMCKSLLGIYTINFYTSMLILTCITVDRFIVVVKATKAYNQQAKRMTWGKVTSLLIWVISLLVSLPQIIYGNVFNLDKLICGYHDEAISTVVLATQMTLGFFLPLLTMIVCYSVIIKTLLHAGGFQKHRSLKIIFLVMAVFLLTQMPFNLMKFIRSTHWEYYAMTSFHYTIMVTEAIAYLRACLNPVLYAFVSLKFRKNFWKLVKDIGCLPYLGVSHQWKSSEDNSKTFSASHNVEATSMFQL
APJ antag: blocks the human apelin receptor APJ | P35414 | CHO-K1 APJ beta-arrestin complementation, luminescence | inhibition, % at 20 µM | 330,000 compounds, 0.32% hits;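 active = inhibition above about 40% at 20 µM, limit read from the data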;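 note: cells challenged with 10 nM apelin-13 agonist together with compound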
EBI2 block: blocks human EBI2 receptor beta-arrestin signaling. EBI2 beta-arrestin recruitment, luminescence, 7a,25-OHC stimulated. inhibition, % at 5 µM. P32249. 360,000 compounds, 0.81% hits; in the data active = inhibition above about 38%;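 note: enzyme fragment complementation signal reports receptor beta-arrestin coupling in cells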
EBI2 antag conf: confirmation of human EBI2 receptor antagonists | shares compounds with EBI2 block | EBI2 beta-arrestin luminescence, 7a,25-OHC antagonism | inhibition, % at 5 µM | 2,400 compounds, 29% hits | AID 651997;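 active = inhibition of at least 50%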
EBI2 ag: EBI2 agonism counter-screen; shares compounds with EBI2 block; EBI2-expressing cells, agonist mode, luminescence, 60 min; 0% vehicle, 100% 7α,25-dihydroxycholesterol control; activation, % at 5 µM; 2,400 tested, under 10 active;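 active = activation of at least 50%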
bGal cs: counter-screen for EBI2 antagonists: E. coli beta-galactosidase inhibition | purified beta-galactosidase, luminescent Galacton Star, 15 min | inhibition, % at 5 µM | shares compounds with EBI2 block | 2,400 compounds, 1% hits | AID 652176;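 active = replicate-average signal at least 3 plate SD below neutral wells, shown as high inhibition, flagging enzyme-inhibiting false positives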;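 note: higher means stronger loss of beta-gal luminescence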
Hits are given with their value; 0 = inactive; - = no result given.

SMILES	APJ ag	CCR6 antagonist	CXCR6 inh	APJ antag	EBI2 block	EBI2 antag conf	EBI2 ag	bGal cs
Cc1ccc(CNC(=O)C2CCN(S(=O)(=O)N3CCC4(CC3)OCCO4)CC2)cc1	0	0	0	0	45	0	0	0
O=C(NCc1cccs1)C(=O)NCC(c1ccco1)N1CCN(c2ccccc2F)CC1 (configuration not stated)	0	0	0	0	52	0	0	0
COc1ccc(/C=C/C(=O)c2cc3c(cc2N)OCO3)cc1	0	0	0	0	63	0	0	0
CC(C)C[C@@H](CN1CCC[C@@H]1CN1C(=S)NC[C@@H]1Cc1ccccc1)N1C[C@H](Cc2ccc(O)cc2)N(CC2CCCCCC2)C1=S	-	-	0	-	58	0	0	0
COc1ccc(C2=NOC(Cn3nc(C(=O)NCc4ccc(C)cc4)cc3-c3ccccc3)C2)cc1 (configuration not stated)	0	0	0	0	44	0	0	0
CCc1ccc(/C=C/C(=O)c2ccc(S(=O)(=O)N(C)C)cc2)cc1	0	0	0	0	86	60	0	0
CC(C)c1ccc(NC(=S)Nc2ccc3cn[nH]c3c2)cc1	0	0	0	0	50	0	0	0
Cc1nc(N/N=C/c2ccc(O)cc2)c2cnn(-c3ccccc3)c2n1	0	0	0	0	52.8	0	0	0
COc1ccc([C@H]2CN(c3ccc(OC)cc3)C(=O)[C@@H]2CC(=O)Nc2ccc(Br)cc2)cc1	-	-	0	-	0	-	-	-
Cc1ccc(NC(=O)N2CCC(O)(c3ccc(Cl)cc3)CC2)cc1	0	0	0	0	77.9	75.3	0	0
CC(C)(C)c1nnc(NC(=O)c2cc(-c3ccccc3)nc3ccccc23)s1	0	0	0	0	0	-	-	-
Cc1ccc(Oc2ccc(C(=O)NC3CCSC3=O)cn2)cc1 (configuration not stated)	0	0	0	0	49	0	0	0
COc1ccc(-c2noc(CSc3nnc(Cc4ccccc4)n3-c3ccc(Cl)cc3)n2)cc1	0	0	0	0	39	0	0	0
COc1ccc(CCNC(=O)C23CN(Cc4ccccc4)CC2C(c2cccc([N+](=O)[O-])c2)=NO3)cc1 (configuration not stated)	0	0	0	0	52	0	0	0
Cc1cc(OCC(=O)N(C)Cc2ccccc2)cc(C)c1Cl	0	0	0	0	87	65	0	0
O=C(NCC1CCCCC1)c1csc([C@@H]2O[C@H](CO)[C@H](O)[C@H](O)[C@H]2O)n1	-	-	0	-	0	-	-	-
CC(C)=CCn1c2ccc(NC(=S)NC3CC3)cc2c(=O)n1C	-	-	0	-	0	-	-	-
Cc1sc2ncnc(N/N=C/c3cccc(O)c3)c2c1C	0	0	0	0	0	-	-	-
CCn1c(-c2ccccc2Cl)nn(CC(=O)Nc2cc(Cl)ccc2Cl)c1=S	0	0	0	0	0	-	-	-
Cc1cc2c(cc1C)-n1nnnc1C(N1CCN(C(=O)OCc3ccccc3)CC1)C(=O)N2 (configuration not stated)	-	-	-	-	0	-	-	-
COC(=O)c1cc(=O)n(-c2ccc(F)cc2)c(=Nc2ccc(F)cc2)s1	0	0	0	0	0	-	-	-
CCN1/C(=C\C(=S)Nc2ccccc2)Sc2ccccc21	0	0	0	0	0	-	-	-
Cc1ccc(N2C(=O)C3C4C=CC(CC4)C3C2=O)cc1[N+](=O)[O-] (configuration not stated)	0	0	0	0	0	-	-	-
CN(C)S(=O)(=O)c1ccc(C(=O)NCC(=O)N/N=C/c2ccccc2Cl)cc1	0	0	0	0	72	0	0	0
O=C(c1[nH]c(C(F)(F)F)nc1-c1ccccc1)N1CCC2(CC1)C(=O)NCN2c1ccccc1	-	-	0	-	0	-	-	-
SMILES	APJ ag	CCR6 antagonist	CXCR6 inh	APJ antag	EBI2 block	EBI2 antag conf	EBI2 ag	bGal cs
COc1ccc(NCCNc2ccc(OC)cc2)cc1	0	0	0	0	40	0	0	0
C[C@]12c3[nH]c4cc(-c5ccco5)ccc4c3CCN1C(=O)[C@@H](CC(=O)NCC13CC4CC(CC(C4)C1)C3)C[C@@H]2C(=O)N1CCCCC1	-	0	0	-	44	0	0	0
COc1ccc(-c2oc3c(c2C#CC(C)(C)O)C(OC)CCC3)cc1 (configuration not stated)	-	-	0	-	0	-	-	-
COc1cc(OC)nc(Nc2nc(C(N)Cc3ccc(C(F)(F)F)cc3)cs2)n1 (configuration not stated)	-	-	0	-	0	-	-	-
C=CCn1c2ccccc2c2nnc(SCCN3CCOCC3)nc21	0	0	0	0	0	-	-	-
O=C(CSCc1c(Cl)cccc1Cl)Nc1ccccc1-c1ccccc1	-	0	0	-	41	0	0	0
O=C(Nc1cnn(Cc2ccc(F)cc2)c1)c1cnccn1	0	0	0	0	0	-	-	-
O=c1n(Cc2ccccc2)c2cc(Cl)cnc2n1Cc1ccccc1	0	0	0	0	71	50	0	0
COc1ccc(C(=O)N2CCCC2)cc1	0	0	0	0	0	-	-	-
CN(Cc1ccccc1)C(=O)COc1ccc2ccccc2c1	0	0	0	0	90	87	0	0
O=C1CCN(Cc2ccccc2)C=C1c1ccc(C(F)(F)F)cc1	0	0	0	0	69	0	0	0
COc1ccc(C(C(=O)NC2CCCCC2)N(C(=O)c2snc(C(N)=O)c2N)c2ccc(OC)cc2OC)cc1 (configuration not stated)	0	0	0	0	70	73	0	0
Cc1ccc(NC(=O)CSc2nc3ccc(Nc4nc(N5CCOCC5)nc(N5CCOCC5)n4)cc3s2)cc1	0	0	0	0	0	-	-	-
N#CCCN(Cc1ccccc1)C(C(=O)NC1CCCCC1)c1ccnc2ccccc12 (configuration not stated)	-	-	0	-	0	-	-	-
CCOC(=O)C(Cc1c[nH]c2cc([N+](=O)[O-])ccc12)(NC(C)=O)C(=O)OCC	-	0	0	-	0	-	-	-
Cc1ccc(S(=O)(=O)N2C[C@H]3C(=O)C[C@@H](c4ccccc4)N(S(=O)(=O)c4ccc(C)cc4)[C@H]3C[C@H]2c2cccs2)cc1	-	-	0	-	0	-	-	-
N#CC(OC(=O)c1ccccc1)c1ccccc1 (configuration not stated)	-	0	0	-	0	-	-	-
CCc1nc2ccc(C(=O)Nc3cccc(NS(C)(=O)=O)c3)cn2c1N(C)Cc1nccn1C	-	-	0	-	0	-	-	-
CC(C)Oc1cccc(C(=O)NC(=S)Nc2cccc(C(F)(F)F)c2)c1	0	-	0	0	0	-	-	-
COc1ccc([C@H]2CC(=O)C=C(c3cc(Cl)cc(Cl)c3)C2)cc1	0	0	0	0	46.2	0	0	0
Cc1ccc(C(=O)C2CCN(C(=O)c3ccc(C)cc3)CC2)cc1	0	0	0	0	57	0	0	0

Screening results: PubChem BioAssay, Sanford-Burnham Center for Chemical Genomics
